We go through 13 molecules from ChEMBL document CHEMBL4819017 (Eur J Med Chem, 2021).

Each structure is given as a SMILES string.

Sequence of Voltage-gated inwardly rectifying potassium channel KCNH2 (Q12809 whole entry): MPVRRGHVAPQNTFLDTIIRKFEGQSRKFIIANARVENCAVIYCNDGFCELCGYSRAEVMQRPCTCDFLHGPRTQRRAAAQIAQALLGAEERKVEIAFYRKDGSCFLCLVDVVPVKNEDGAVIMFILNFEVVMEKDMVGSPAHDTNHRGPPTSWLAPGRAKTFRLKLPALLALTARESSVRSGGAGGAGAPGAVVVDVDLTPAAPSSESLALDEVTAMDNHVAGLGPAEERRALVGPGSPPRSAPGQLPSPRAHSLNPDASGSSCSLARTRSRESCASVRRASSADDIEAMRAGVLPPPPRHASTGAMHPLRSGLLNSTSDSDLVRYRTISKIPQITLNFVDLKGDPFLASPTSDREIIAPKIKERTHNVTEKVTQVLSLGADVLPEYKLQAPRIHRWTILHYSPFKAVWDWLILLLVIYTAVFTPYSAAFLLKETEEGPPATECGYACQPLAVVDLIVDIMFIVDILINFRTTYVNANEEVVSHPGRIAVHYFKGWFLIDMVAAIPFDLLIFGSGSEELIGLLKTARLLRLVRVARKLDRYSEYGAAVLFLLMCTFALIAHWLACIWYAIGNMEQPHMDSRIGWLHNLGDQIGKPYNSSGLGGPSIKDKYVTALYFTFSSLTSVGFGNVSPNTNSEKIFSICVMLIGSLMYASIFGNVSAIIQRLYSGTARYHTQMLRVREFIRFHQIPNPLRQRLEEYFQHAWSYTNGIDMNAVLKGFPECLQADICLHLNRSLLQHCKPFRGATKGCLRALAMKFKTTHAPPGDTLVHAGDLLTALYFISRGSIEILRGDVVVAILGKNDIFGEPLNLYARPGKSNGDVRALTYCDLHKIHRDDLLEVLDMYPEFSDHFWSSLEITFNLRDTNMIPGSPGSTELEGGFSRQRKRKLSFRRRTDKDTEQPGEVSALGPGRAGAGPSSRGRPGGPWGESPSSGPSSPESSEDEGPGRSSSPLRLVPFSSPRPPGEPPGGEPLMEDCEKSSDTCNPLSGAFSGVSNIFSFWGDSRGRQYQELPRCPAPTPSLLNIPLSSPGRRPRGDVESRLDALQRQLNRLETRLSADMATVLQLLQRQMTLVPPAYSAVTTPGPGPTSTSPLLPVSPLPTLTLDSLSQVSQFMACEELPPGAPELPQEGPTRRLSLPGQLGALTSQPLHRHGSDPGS

One assay concerns the target Serine/threonine-protein kinase mTOR (Homo sapiens, UniProt P42345). As to the kind of experiment: Inhibition of recombinant human GST tagged mTOR (1360 to 2549 residues) expressed in baculovirus expression system measured by LanthaScreen assay. An outline of the steps:
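mTOR inhibition measured by LanthaScreen assay; IC50 values average two independent experiments.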
A general note: Time-resolved FRET reads energy transfer from a long-lived donor to a nearby acceptor.
The IC50 is the concentration needed to halve the response being measured. For the molecule `COc1ncc2cc1NS(=O)(=O)c1cccc(c1)C(=O)NCc1cncc(c1)-c1cnn3ccc-2nc13`, the IC50 came out at 67.6 nM.

As for `COc1ncc2cc1NS(=O)(=O)c1cccc(c1)C(=O)NCc1cncc(c1)-c1ccnc3ccc-2cc13`, the IC50 amounted to 0.3 nM.

As to `COc1ncc2cc1NS(=O)(=O)c1cccc(c1)C(=O)NCc1cccc(c1)-c1ccnc3ccc-2cc13`, the IC50 was 20.9 nM.

Regarding `COc1ncc2cc1NS(=O)(=O)c1cccc(c1)C(=O)NCCn1cc(cn1)-c1cnn3ccc-2nc13`, the IC50 worked out at 66.3 nM.

On to `COc1ncc2cc1NS(=O)(=O)c1cc(c(F)cc1F)C(=O)NCc1cncc(c1)-c1ccnc3ccc-2nc13`, for which the IC50 was 5.4 nM.

For `COc1ncc2cc1NS(=O)(=O)c1cccc(c1)C(=O)NCc1cccc(c1F)-c1ccnc3ccc-2cc13`, the IC50 is 223 nM.

Take `COc1ncc2cc1NS(=O)(=O)c1cccc(c1)C(=O)NCCn1cc(cn1)-c1ncnc3ccc-2cc13`: the IC50 came out at 16.5 nM.

Consider `COc1ncc2cc1NS(=O)(=O)c1cc(c(F)cc1F)C(=O)NCc1cccc(c1)-c1ccnc3ccc-2cc13`, for which the IC50 came to 63.8 nM.

On to `COc1ncc2cc1NS(=O)(=O)c1cccc(c1)C(=O)NCc1cncc(c1)-c1cnc3ccc-2nn13`, for which the IC50 turned out to be 16.7 nM.

On to `COc1ncc2cc1NS(=O)(=O)c1cccc(c1)C(=O)NCc1ccc(F)c(c1)-c1ccnc3ccc-2cc13`, for which the IC50 is 655 nM.

`COc1ncc2cc1NS(=O)(=O)c1cccc(c1)C(=O)NCC1CCN(CC1)c1ncnc3ccc-2cc13`: the concentration for half-maximal inhibition (IC50) came out at 23.4 nM.

`COc1ncc2cc1NS(=O)(=O)c1cccc(c1)C(=O)NCc1cncc(c1)-c1ccnc3ccc-2nc13`: the IC50 was found to be 49 nM.

Turning to `COc1ncc2cc1NS(=O)(=O)c1cccc(c1)C(=O)NCc1cccc(c1)-c1cnn3ccc-2nc13`, the IC50 is > 10000 nM.

Test system in a further assay: not listed separately
As to the kind of experiment: Inhibition of PI3K/mTOR in human U2OS cells assessed as inhibition of AKT1 phosphorylation at Ser473 residue by C-ELISA. Format: cell-based. Put shortly:
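U2OS osteosarcoma cells grown in 0.1% FBS and serum-stimulated. Endogenous phospho-AKT1 Ser473 quantified by cell-based ELISA with chemiluminescent substrate. Signal plotted against inhibitor concentration and fitted to a sigmoid dose-response curve.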
On the technique in general: In an ELISA, binding on a coated surface is turned into a signal by an enzyme label.
The EC50 is the midpoint of the concentration-response curve. As for `COc1ncc2cc1NS(=O)(=O)c1cccc(c1)C(=O)NCc1cncc(c1)-c1cnc3ccc-2nn13`, the EC50 was 99.4 nM.

The species entered for the next assay is Homo sapiens. Briefly: Selectivity ratio of IC50 for recombinant human GST tagged mTOR (1360 to 2549 residues) expressed in baculovirus expression system to IC50 for human full length p110alpha (1 to 1068 residues) expressed in baculovirus-infected Sf21 cells. An outline of the steps: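 mTOR activity measured by LanthaScreen assay. PI3K-α activity measured by ADP Hunter Plus (ADP accumulation, fluorescence ex 544/em 580 nm), normalized to no-compound control and fitted to a sigmoid dose-response curve. IC50s are the average of two independent experiments. Ratio is mTOR IC50 over PI3K-α IC50.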
With `COc1ncc2cc1NS(=O)(=O)c1cccc(c1)C(=O)NCc1cncc(c1)-c1cnc3ccc-2nn13`, the Ratio IC50 turned out to be 5.5.

With `COc1ncc2cc1NS(=O)(=O)c1cccc(c1)C(=O)NCc1cccc(c1)-c1cnn3ccc-2nc13`, the Ratio IC50 was > 22.

Another assay deals with Voltage-gated inwardly rectifying potassium channel KCNH2 (Homo sapiens, UniProt Q12809). As to the kind of experiment: Inhibition of human ERG by fluorescence polarization assay. An outline of the steps:
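Predictor h-ERG membrane preparations (sonicated) incubated with test compound dilutions and fluorescent tracer (working 4X tracer at 4 nM) at room temperature for ≥1 h. Read-out by fluorescence polarization, ex 530/25, em 590/35.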
A general note: Fluorescence polarisation rises when a labelled molecule tumbles more slowly, as on binding a larger partner.
Regarding `COc1ncc2cc1NS(=O)(=O)c1cccc(c1)C(=O)NCc1cncc(c1)-c1cnc3ccc-2nn13`, the IC50 was > 30000 nM.

Consider `COc1ncc2cc1NS(=O)(=O)c1cccc(c1)C(=O)NCc1cncc(c1)-c1ccnc3ccc-2nc13`, for which the IC50 was > 30000 nM.

For the molecule `COc1ncc2cc1NS(=O)(=O)c1cccc(c1)C(=O)NCc1cccc(c1)-c1cnn3ccc-2nc13`, the IC50 was > 30000 nM.

The target of the next assay is Phosphatidylinositol 4,5-bisphosphate 3-kinase catalytic subunit alpha isoform (Homo sapiens, UniProt P42336). As to the kind of experiment: Inhibition of human full length p110alpha (1 to 1068 residues) expressed in baculovirus-infected Sf21 cells by ADP-Hunter Plus assay.
Sequence of Phosphatidylinositol 4,5-bisphosphate 3-kinase catalytic subunit alpha isoform (P42336 whole entry, the tested form may be a part, canonical isoform): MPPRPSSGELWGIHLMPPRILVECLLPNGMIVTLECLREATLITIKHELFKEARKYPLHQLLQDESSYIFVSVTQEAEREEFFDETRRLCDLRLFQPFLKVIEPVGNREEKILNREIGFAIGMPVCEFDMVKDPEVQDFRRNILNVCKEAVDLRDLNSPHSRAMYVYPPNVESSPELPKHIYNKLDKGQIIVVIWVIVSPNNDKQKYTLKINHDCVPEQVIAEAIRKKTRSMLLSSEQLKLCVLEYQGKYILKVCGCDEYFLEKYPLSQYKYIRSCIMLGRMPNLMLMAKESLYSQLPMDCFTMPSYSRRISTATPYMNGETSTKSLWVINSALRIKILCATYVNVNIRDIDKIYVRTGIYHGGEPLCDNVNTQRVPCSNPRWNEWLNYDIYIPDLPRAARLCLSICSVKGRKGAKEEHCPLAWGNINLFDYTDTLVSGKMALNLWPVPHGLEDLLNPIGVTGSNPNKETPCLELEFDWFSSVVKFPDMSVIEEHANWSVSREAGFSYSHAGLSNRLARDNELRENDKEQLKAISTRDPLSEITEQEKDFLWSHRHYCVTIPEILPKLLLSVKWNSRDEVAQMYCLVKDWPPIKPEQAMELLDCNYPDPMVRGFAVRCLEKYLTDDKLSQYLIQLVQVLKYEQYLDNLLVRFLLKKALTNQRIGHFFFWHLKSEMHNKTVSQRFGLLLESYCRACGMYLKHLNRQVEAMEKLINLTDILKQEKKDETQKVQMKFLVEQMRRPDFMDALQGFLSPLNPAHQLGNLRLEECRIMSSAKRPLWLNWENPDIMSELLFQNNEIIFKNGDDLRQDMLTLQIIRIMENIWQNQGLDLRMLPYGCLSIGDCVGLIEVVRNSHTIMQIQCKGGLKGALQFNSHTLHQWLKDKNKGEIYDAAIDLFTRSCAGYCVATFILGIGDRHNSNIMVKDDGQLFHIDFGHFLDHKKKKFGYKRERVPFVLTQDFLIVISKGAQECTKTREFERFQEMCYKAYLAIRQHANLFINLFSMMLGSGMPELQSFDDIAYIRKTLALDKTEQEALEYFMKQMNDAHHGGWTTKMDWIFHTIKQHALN
As to `COc1ncc2cc1NS(=O)(=O)c1cccc(c1)C(=O)NCc1cncc(c1)-c1cnc3ccc-2nn13`, the IC50 is 3 nM.

In the case of `COc1ncc2cc1NS(=O)(=O)c1cccc(c1)C(=O)NCc1cccc(c1)-c1cnn3ccc-2nc13`, the half-maximal inhibitory concentration (IC50) turned out to be 445 nM.
